Assay [1] is filed under the species Rattus norvegicus. Nature of the assay: Relative potency in the rat discriminative stimulus assay, expressed as mg of PCP (= 1.0 mg of compound). The format is functional. Put shortly:
(§1)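 Male Fischer-derived CDF rats trained to discriminate PCP (3.0 mg/kg ip, 30 min before session) from saline in a two-choice, discrete-trial avoidance task. In tests, generalization counted if the group averaged ≥90% of 20 trials on the PCP lever. Relative potency versus PCP derived by standard bioassay statistics.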

The species named for assay [2] is Rattus norvegicus. Kind of assay: Ability to displace 7.0 nM [3H]-PCP binding to rat brain homogenate relative to PCP. In short, it runs like this: (§2)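 Freshly prepared rat brain homogenate aliquots incubated 45 min at 4 °C with 7.0 nM [3H]PCP; bound radioligand measured by filtration. Displacement curve for each analogue fitted visually from a log-probit plot to give IC50. PCP run as standard in each assay, and each analogue's IC50 compared with it.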

The species entered for assay [3] is Rattus norvegicus. Nature of the assay: Inhibitory concentration for [3H]PCP binding to rat brain homogenate relative to PCP. Put shortly: as §2
The species named for assay [4] is Rattus norvegicus. Kind of assay: Ability to displace 7.0 nM [3H]PCP binding to rat brain homogenate relative to PCP (IC50= 270 nM). Put shortly: as §2
The subject of assay [5] is Rattus norvegicus. Nature of the assay: Relative potency in the rat discriminative stimulus assay, expressed as mg of PCP (= 1.0 mg of compound); Did not generalize to PCP, Tonic seizures was observed at 56 mg/Kg. Type of assay: functional, organism-based. In short, it runs like this: as §1
Assay [6] deals with Rattus norvegicus. Kind of assay: Relative potency in the rat discriminative stimulus assay, expressed as mg of PCP (= 1.0 mg of compound); Did not generalize to PCP, Produced CNS depression at 56 mg/Kg. Type of assay: functional, organism-based.
Assay [7] concerns Rattus norvegicus. Kind of assay: Relative potency in the rat discriminative stimulus assay, expressed as mg of PCP (= 1.0 mg of compound); Did not generalize to PCP, No activity seen at doses of <=56 mg/Kg. Type of assay: functional, organism-based. Put shortly: as §1

Calls of active or inactive are those of the source. The rule behind the calls is not given here.

In the case of `Cl.c1ccc(C2(N3CCCCC3)CCCCCC2)cc1`, the Relative potency in assay [1] came to 0.06; in assay [2], 0.23.

Regarding `Cl.c1ccc(C2(N3CCCCC3)CCC2)cc1`, the Relative potency was 0.19 in assay [1] and 0.08 in assay [2].

In the case of `Cl.c1ccc(C2(N3CCCCC3)CCCC2)cc1`, the values for the Relative potency in assay [1] and in assay [2] were 0.37 and 0.12, respectively.

The term IC50 denotes the concentration at which inhibition is half-maximal. A higher IC50 goes with a need for much substance. For the molecule `Cl.c1ccc(C2(N3CCCCC3)CCCCC2)cc1` [PHENCYCLIDINE HYDROCHLORIDE], the 50% inhibitory concentration (IC50) in assay [3] worked out at 270 nM. For the same molecule, the Relative potency in assay [4] and in assay [1] was 1 each time.

For the molecule `c1ccc(C2(N3CCCCC3)CCCCCCC2)cc1`, the Relative potency entry in assay [5] is “inactive”. Moreover, the Relative potency in assay [2] is 0.72.

Consider `c1ccc(CN2CCCCC2)cc1`, for which the Relative potency entry in assay [6] is “inactive”. The molecule also had a Relative potency in assay [2] of 0.02.

As to `c1ccc(C2(N3CCCCC3)CC2)cc1`, the Relative potency entry in assay [7] is “inactive”. Further, the Relative potency in assay [2] was 0.07.

For the origin of these results see ChEMBL document CHEMBL1121756, “Structure-activity relationships of the cycloalkyl ring of phencyclidine” (J Med Chem, 1981).
